The list is not random: actives were taken first. Their share in the collection is about 2%.
PKD1 inh: blocks activity of human protein kinase D1; Q15139; PKD1 kinase fluorescence polarization assay; inhibition, % (concentration not given with the values); 200,000 tested, 0.056% active; AID 797
Target sequence (Q15139 whole entry, looked up): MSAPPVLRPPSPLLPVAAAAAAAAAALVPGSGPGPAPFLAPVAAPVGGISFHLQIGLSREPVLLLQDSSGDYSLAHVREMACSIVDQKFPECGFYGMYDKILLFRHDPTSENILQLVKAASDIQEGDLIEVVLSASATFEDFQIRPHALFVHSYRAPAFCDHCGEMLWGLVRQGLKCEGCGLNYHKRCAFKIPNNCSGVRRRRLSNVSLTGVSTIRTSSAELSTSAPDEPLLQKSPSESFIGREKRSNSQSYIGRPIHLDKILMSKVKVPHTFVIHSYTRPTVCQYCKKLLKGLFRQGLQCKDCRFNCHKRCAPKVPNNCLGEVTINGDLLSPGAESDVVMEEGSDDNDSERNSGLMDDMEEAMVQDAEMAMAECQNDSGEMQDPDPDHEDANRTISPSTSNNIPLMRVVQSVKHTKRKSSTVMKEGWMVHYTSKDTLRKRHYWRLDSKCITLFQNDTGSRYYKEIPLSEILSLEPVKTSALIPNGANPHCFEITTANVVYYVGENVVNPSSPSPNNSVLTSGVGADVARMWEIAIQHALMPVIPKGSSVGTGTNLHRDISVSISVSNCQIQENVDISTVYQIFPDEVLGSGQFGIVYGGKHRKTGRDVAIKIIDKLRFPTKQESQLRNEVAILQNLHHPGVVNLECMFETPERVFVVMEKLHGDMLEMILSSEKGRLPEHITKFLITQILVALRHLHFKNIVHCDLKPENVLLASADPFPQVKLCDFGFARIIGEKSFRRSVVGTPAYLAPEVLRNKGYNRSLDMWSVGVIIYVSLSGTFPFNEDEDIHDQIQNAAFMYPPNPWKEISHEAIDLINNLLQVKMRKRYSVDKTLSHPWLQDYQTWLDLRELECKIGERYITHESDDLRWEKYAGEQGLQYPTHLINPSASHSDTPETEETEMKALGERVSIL
MEX-5 binding: C. elegans MEX-5 TCR-2 RNA binding activity. MEX-5/FITC-TCR2 RNA binding, fluorescence polarization; active compounds read low. Q9XUB2. activity score (negative = inhibition of binding), % at 10 µM. 300,000 tested, 0.38% active;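 active means inhibition past about -25% in most replicates, and total fluorescence under double the plate's negative control median, limit read from the data; inconclusive means replicates evenly split on the limit, or fluorescence at least double controls; inactive means too little inhibition in most replicates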
Runt-SMMHC FRET: inhibitors of human RUNX1 Runt domain binding to CBFb-SMMHC; Q01196+Q13951; Cerulean-Runt/Venus-CBFb-SMMHC FRET ratio 530/480, 1 h; inhibition, % at 20 µM; 220,000 tested, 0.74% active;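 active means mean inhibition across duplicate retests at 20 µM reaching about 50%, limit read from the data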;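 further: inhibitors lower the FRET ratio by blocking Runt binding to CBFb-SMMHC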
Runt-CBFb FRET: inhibitors of human RUNX1 Runt domain binding to CBFb; Cerulean-Runt/Venus-CBFb FRET ratio 530/480, 1 h; 220,000 tested, 0.46% active; inhibition, % at 20 µM;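 active means inhibition over about 50% at 20 µM in the single-dose screen, limit read from the data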
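Schedule: protein complex preformed 1 h, compound exposure 1 h, room temperature, dark; test system: Cerulean-labeled Runt domain protein; amount: 100 nM per protein; buffer or medium: Tris 50 mM pH 7.5, KCl, K2SO4, 0.01% BSA; read-out: loss of energy transfer signal; detection: FRET fluorescence; controls: 5 µM unlabeled CBFb as full-inhibition high control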
RanGTP-Imp inh: inhibitors of RanGTP-importin-beta interaction, primary screen, biochemical, FRET, CFP-Ran, YFP-importin-beta, homogeneous. cell-free CFP-Ran/YFP-importin-beta FRET ratio. inhibition, % (test concentration not listed). 300,000 tested, 1.1% active. AID 2216;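 active means more than half of the replicate wells show a fall in the fluorescence ratio signal beyond about 16%, limit read from the data, passing the limit was not always enough; inconclusive means exactly half of the replicate wells pass the set limit; inactive means fewer than half of replicates pass the limit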
EBV gp42 block: inhibitors of Epstein-Barr virus glycoprotein 42; 220,000 tested, 0.42% active; Q1HVG2; AID 1085; Fluorescence polarization binding assay, mP read-out; inhibition, % (tested at 21.74 µM)
A number is an active result; i = inactive; ? = inconclusive; nt = not tested or not shown. Unless noted, no stated cut-off is given here; in the data, active means inhibition above about 50%; inactive means the rest.

SMILES	PKD1 inh	MEX-5 binding	Runt-SMMHC FRET	Runt-CBFb FRET	RanGTP-Imp inh	EBV gp42 block
Oc1c(CN2CCc3ccccc3C2)cc(Cl)c2cccnc12	i	i	i	i	23	i
CCOc1ccc(C2C=C(c3ccccc3)Nc3ncnn32)cc1 (stereo not drawn)	i	i	i	i	i	i
O=C(NNC(=O)c1ccc2ccccc2c1O)c1ccccc1Cl	i	-55.6	i	i	i	i
CCOc1ccccc1NC(=O)COC(=O)c1cc[n+]([O-])cc1	nt	i	i	i	i	i
COc1ccccc1N1C(=O)C(Cl)=C(Nc2ccccc2O)C1=O	i	-28.6	i	i	i	i
CCOC(=O)CN(C(=O)COc1nc(-c2ccccc2)cc(C)c1C#N)c1ccccc1C	nt	i	i	i	i	i
Nc1cc(C(=O)O)c(N)c2c1C(=O)c1ccccc1C2=O	nt	-101	i	i	i	119
Cc1ccc(-c2nnc(SCC(=O)N(C)C)nc2-c2ccc(C)cc2)cc1	nt	i	nt	nt	i	nt
CCN(CC)c1ccc2cc(/C(N)=N/NC(=O)c3cccs3)c(=O)oc2c1	nt	i	i	i	159	i
COc1ccccc1C1CC(=O)NC(C)=C1C(=O)OC(C)C (stereo not drawn)	i	i	i	i	i	i
N=c1c(S(=O)(=O)c2ccc(Cl)cc2)cc2c(=O)n3ccccc3nc2n1C1CCCCC1	nt	-46	nt	nt	?	nt
CCC(C)[C@H](NC(=O)N1CC(=O)Nc2ccccc21)C(=O)N1CCC[C@H]1C(=O)O (stereo partly drawn)	nt	i	nt	nt	i	nt
COc1ccc(CCNC(=O)c2cc3c(=O)n4cccc(C)c4nc3n(CC3CCCO3)c2=N)cc1 (stereo not drawn)	nt	i	nt	nt	i	nt
Cc1ccc(Cl)cc1NC(=O)C1C2CCC(O2)C1C(=O)O (stereo not drawn)	nt	i	nt	nt	i	nt
O=C(O)C1Nc2c(Cl)cc(Cl)cc2C2C=CCC12 (stereo not drawn)	nt	-73	nt	nt	i	nt
COC(=O)COc1ccc2cc(-c3ccccc3)c(=O)oc2c1	nt	i	nt	nt	?	nt
Cc1ccc(S(=O)(=O)c2cc3c(=O)n4ccccc4nc3n(C3CCCCC3)c2=N)cc1	nt	i	nt	nt	48	nt
O=C(O)c1cc(-c2ccc(Br)s2)nc2ccccc12	nt	i	nt	nt	18	nt
O=C(NNC(=O)c1ccccc1F)c1ccco1	nt	i	nt	nt	i	nt
C/C(N)=C(/C#N)C(=O)CSc1nc2scc(-c3ccc(F)cc3)c2c(=O)n1C	i	i	i	i	i	i
Cc1cc(NS(=O)(=O)c2ccc(NC(=O)c3cc4cc(Br)ccc4oc3=O)cc2)no1	i	i	i	i	i	101
CSCC(C)N1CCC(n2nccc2NC(=O)CCc2ccccc2)CC1 (stereo not drawn)	nt	i	nt	nt	i	nt
CCn1cnc2cc(NCc3ccccc3Cl)ccc21	nt	i	nt	nt	i	nt
O=C1CCC(c2ccccc2)N1C(=O)c1cccnc1 (stereo not drawn)	i	i	i	i	33.8	i
COc1ccc2c(c1)c1nc3ccccc3nc1n2CC(=O)OC(C)C	i	?	i	i	i	91
SMILES	PKD1 inh	MEX-5 binding	Runt-SMMHC FRET	Runt-CBFb FRET	RanGTP-Imp inh	EBV gp42 block
CCOC(=O)CSc1nc(N2CCOCC2)c2c(c1C#N)CC(C)(C)N(C)C2	i	i	83.5	60.5	19.2	i
CCOC(=O)c1sc(/S(C)=N\S(=O)(=O)c2cccc(Cl)c2)c2c1CCC=C2 (stereo not drawn)	nt	i	i	i	i	i
COc1ccc(-c2ccc(CCC(=O)O)n2CC2CCCO2)cc1 (stereo not drawn)	i	i	75.4	i	?	i
N#CCNC(=O)C1CC(=O)N(CCc2ccc(F)cc2)C1 (stereo not drawn)	nt	i	nt	nt	i	nt
CCCN(CC(=O)Nc1ccccc1C)C(=O)c1ccc(=O)n(Cc2ccccc2)n1	nt	i	nt	nt	?	nt
CCOC(=O)c1c(N2C(=O)C=CC2=O)sc(C)c1C	i	i	62	i	i	i
O=C1c2ccccc2C(=O)c2[nH]c(=O)[nH]c21	nt	-55.4	nt	nt	i	nt
C#CCOc1ccc(C2C(C#N)=C(N)Oc3cc(O)ccc32)cc1 (stereo not drawn)	nt	i	nt	nt	67	nt
Nc1c(S(=O)(=O)c2ccccc2)c2nc3ccccc3nc2n1CCN1CCOCC1	i	i	i	i	i	i
CCOC(=O)c1[nH]cnc1N=Nc1c(O)ccc2ccccc12	i	i	i	i	i	56.5
Cc1ccc(CNC(=O)c2cc3c(=O)n4ccccc4nc3n(Cc3ccco3)c2=N)cc1	nt	i	i	88.3	78.3	nt
c1ccn2cc(-c3ccc4c(c3)OCO4)cc2c1	i	i	92	59	i	i
CCOCCCNC(=S)NCCNc1nc2ccc(C)cc2cc1C#N	i	i	111	81	31	i
O=C(NCc1ccccc1)c1cc2ccc(O)cc2oc1=O	nt	i	nt	nt	186	nt
COc1cc(C2CC(=O)Oc3c2c(=O)n(C)c2ccccc32)cc(OC)c1OC (stereo not drawn)	i	i	nt	nt	i	i
CCCCN(CC)C(=O)c1cc2cc3ccc(OC)cc3nc2o1	i	i	i	i	58.6	i
CC(=O)c1cccc(NC(=O)Nc2c(C)nn(C)c2C)c1	i	i	i	i	63	i
Oc1sc(C=Nc2ccccc2)c2ccccc12	i	i	i	i	i	i
CCN1CCc2c(sc(NC(=O)Cc3ccccc3)c2C(N)=O)C1	nt	i	nt	nt	155	nt
N#C/C(=C\c1ccc(N2CCOCC2)o1)C(=O)Nc1ccc(O)cc1	i	?	i	i	?	i
CN(C)NC(=S)Nc1ccc2nc(-c3ccccn3)c(-c3ccccn3)nc2c1	i	i	i	i	48	i
Cc1ccc(N2CC(C(=O)Nc3nnc(SCCN4CCOCC4)s3)CC2=O)cc1C (stereo not drawn)	nt	i	nt	nt	i	nt
Cc1ccc(C)n1-c1cc(S(=O)(=O)N2CCOCC2)ccc1N1CCCC1	i	i	i	i	33	96
O=C1C(=O)N(Cc2cccnc2)C(c2cccc(Br)c2)/C1=C(/O)c1ccc2c(c1)OCO2 (stereo not drawn)	nt	i	nt	nt	i	nt
COc1ccc(CCNC(=O)c2cc(-c3ccccn3)nc3c(Cl)cccc23)cc1OC	i	i	i	i	24	i
SMILES	PKD1 inh	MEX-5 binding	Runt-SMMHC FRET	Runt-CBFb FRET	RanGTP-Imp inh	EBV gp42 block
CCc1c(C)c2ccc(O)c(CN3CCCC3)c2oc1=O	nt	i	nt	nt	i	nt
CCc1ccc(-c2cnc3nc[nH]c(=O)c3n2)cc1	nt	nt	nt	nt	15	nt
O=C(NNC(=O)c1ccc2ccccc2c1O)c1cccs1	nt	i	nt	nt	i	nt
CCN(CC(=O)Nc1cccc(OC)c1)C(=O)c1cnc(Cl)c(Cl)c1	nt	i	nt	nt	i	nt
CCC(=O)Nc1sc2c(c1C(N)=O)CCN(Cc1ccccc1)C2	nt	i	nt	nt	133.7	nt
CC(=O)Oc1ccc2cc(-c3nc4ccccc4n3C)c(=O)oc2c1	i	i	i	i	147	i
Cc1cccc(N(C(=O)c2csnn2)C(C(=O)NC2CCCCC2)c2ccccn2)c1C (stereo not drawn)	nt	i	nt	nt	i	nt
Cc1nn(C)cc1/C=N\NC(=O)c1csc2c1CCCC2	nt	i	nt	nt	i	nt
O=C(NCCN1CCOCC1)c1cc(-c2ccc(F)cc2)nc2ccccc12	nt	i	nt	nt	i	nt
O=C(O)CN1C(=O)C2C3CC(C2C1=O)C1C(c2ccccc2)c2sc(=O)[nH]c2SC31 (stereo not drawn)	i	i	i	i	65	i

Source: PubChem
